ChEMBL document CHEMBL3046131, “Synthesis and quantitative structure-activity relationship (QSAR) study of novel isoxazoline and oxime derivatives of podophyllotoxin as insecticidal agents” (2012)

What was measured:
Assay type in all cases: functional
Mythimna separata [1] = assay: Insecticidal activity against pre-third-instar larvae of Mythimna separata (Oriental armyworm) in wheat leaves at 1 mg/mL after 20 days by leaf-dipping method; conditions: 480 h
Outline: (§1)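 Compounds dissolved in acetone at 1 mg/mL. Fresh wheat leaves dipped 3 s, then dried at room conditions. Acetone-only leaves served as blank control and toosendanin as positive control. Ten larvae per dish fed treated leaves, replenished when consumed, for 48 h. Untreated fresh leaves were then given until adult emergence. Held at 25 ± 2 °C, 65−80% RH, 12 h/12 h light/dark. Activity calculated by formula.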

Mythimna separata [2] = assay: Insecticidal activity against pre-third-instar larvae of Mythimna separata (Oriental armyworm) in wheat leaves at 1 mg/mL after 33 days by leaf-dipping method; conditions: 792 h; outline: as §1
Mythimna separata [3] = assay: Insecticidal activity against pre-third-instar larvae of Mythimna separata (Oriental armyworm) in wheat leaves at 1 mg/mL after 5 days by leaf-dipping method; conditions: 120 h; outline: as §1

Row | SMILES | mortality at 1000 µg/mL (Mythimna separata [1]) [%] | mortality at 1000 µg/mL (Mythimna separata [2]) [%] | mortality at 1000 µg/mL (Mythimna separata [3]) [%]
1 | CCCCNC(=O)[C@@H]1[C@H](c2cc(OC)c(OC)c(OC)c2)c2cc3c(cc2C2=NOC[C@H]21)OCO3 | 0 | 10.3 | 0
2 | COc1cc([C@@H]2c3cc4c(cc3/C(=N\O)[C@H]3COC(=O)[C@H]23)OCO4)cc(OC)c1OC | 24.1 | 34.5 | 10
3 | COC(=O)[C@@H]1[C@H](c2cc(OC)c(OC)c(OC)c2)c2cc3c(cc2C2=NOC[C@H]21)OCO3 | 31 | 41.4 | 23.3
4 | CCOC(=O)[C@@H]1[C@H](c2cc(OC)c(OC)c(OC)c2)c2cc3c(cc2C2=NOC[C@H]21)OCO3 | 31 | 44.8 | 20
5 | CCCCOC(=O)[C@@H]1[C@H](c2cc(OC)c(OC)c(OC)c2)c2cc3c(cc2C2=NOC[C@H]21)OCO3 | 34.5 | 58.6 | 23.3
6 | CCCCCCCCOC(=O)[C@@H]1[C@H](c2cc(OC)c(OC)c(OC)c2)c2cc3c(cc2C2=NOC[C@H]21)OCO3 | 34.5 | 37.9 | 30
7 | COc1cc([C@@H]2c3cc4c(cc3C3=NOC[C@H]3[C@@H]2C(=O)OCCc2ccccc2)OCO4)cc(OC)c1OC | 27.6 | 41.4 | 20
8 | COc1cc([C@@H]2c3cc4c(cc3C3=NOC[C@H]3[C@@H]2C(=O)OCc2ccccc2)OCO4)cc(OC)c1OC | 31 | 37.9 | 23.3
9 | COc1ccc(COC(=O)[C@@H]2[C@H](c3cc(OC)c(OC)c(OC)c3)c3cc4c(cc3C3=NOC[C@H]32)OCO4)cc1 | 37.9 | 44.8 | 26.7
10 | COc1cc([C@@H]2c3cc4c(cc3C3=NOC[C@H]3[C@@H]2C(=O)OCc2cccc(F)c2)OCO4)cc(OC)c1OC | 34.5 | 34.5 | 23.3
11 | COc1cc([C@@H]2c3cc4c(cc3C3=NOC[C@H]3[C@@H]2C(=O)OCc2ccc([N+](=O)[O-])cc2)OCO4)cc(OC)c1OC | 24.1 | 27.6 | 23.3
12 | COc1cc([C@@H]2c3cc4c(cc3C3=NOC[C@H]3[C@@H]2COC=O)OCO4)cc(OC)c1OC | 10.3 | 24.1 | 0
13 | CCCC(=O)OC[C@@H]1[C@H](c2cc(OC)c(OC)c(OC)c2)c2cc3c(cc2C2=NOC[C@H]21)OCO3 | 13.8 | 34.5 | 6.7
14 | CCCCCCCC(=O)OC[C@@H]1[C@H](c2cc(OC)c(OC)c(OC)c2)c2cc3c(cc2C2=NOC[C@H]21)OCO3 | 6.9 | 17.2 | 0
15 | COc1cc([C@@H]2c3cc4c(cc3C3=NOC[C@H]3[C@@H]2COC(=O)Cc2ccccc2)OCO4)cc(OC)c1OC | 6.9 | 20.7 | 6.7
16 | COc1cc([C@@H]2c3cc4c(cc3C3=NOC[C@H]3[C@@H]2COC(=O)c2ccccc2)OCO4)cc(OC)c1OC | 27.6 | 41.4 | 26.7
17 | COc1ccc(C(=O)OC[C@@H]2[C@H](c3cc(OC)c(OC)c(OC)c3)c3cc4c(cc3C3=NOC[C@H]32)OCO4)cc1 | 13.8 | 37.9 | 6.7
18 | COc1cc([C@@H]2c3cc4c(cc3C3=NOC[C@H]3[C@@H]2COC(=O)c2cccc(F)c2)OCO4)cc(OC)c1OC | 34.5 | 55.2 | 23.3

Row | SMILES | mortality at 1000 µg/mL (Mythimna separata [1]) [%] | mortality at 1000 µg/mL (Mythimna separata [2]) [%] | mortality at 1000 µg/mL (Mythimna separata [3]) [%]
19 | COc1cc([C@@H]2c3cc4c(cc3C3=NOC[C@H]3[C@@H]2COC(=O)c2ccc([N+](=O)[O-])cc2)OCO4)cc(OC)c1OC | 37.9 | 58.6 | 26.7
20 | COc1cc([C@@H]2c3cc4c(cc3/C(=N/OS(=O)(=O)c3ccc(C)cc3)[C@H]3COC(=O)[C@@H]23)OCO4)cc(OC)c1OC | 34.5 | 44.8 | 20
21 | CCc1ccc(S(=O)(=O)O/N=C2/c3cc4c(cc3[C@@H](c3cc(OC)c(OC)c(OC)c3)[C@@H]3C(=O)OC[C@H]23)OCO4)cc1 | 17.2 | 27.6 | 3.3
22 | COc1ccc(S(=O)(=O)O/N=C2/c3cc4c(cc3[C@@H](c3cc(OC)c(OC)c(OC)c3)[C@@H]3C(=O)OC[C@H]23)OCO4)cc1 | 3.5 | 24.1 | 0
23 | COc1cc([C@@H]2c3cc4c(cc3/C(=N/OS(=O)(=O)c3ccc(Cl)cc3)[C@H]3COC(=O)[C@@H]23)OCO4)cc(OC)c1OC | 37.9 | 55.2 | 26.7
24 | COc1cc([C@@H]2c3cc4c(cc3/C(=N/OS(=O)(=O)c3ccc(Br)cc3)[C@H]3COC(=O)[C@@H]23)OCO4)cc(OC)c1OC | 10.3 | 27.6 | 0
25 | COc1cc([C@@H]2c3cc4c(cc3/C(=N/OS(=O)(=O)c3cccc([N+](=O)[O-])c3)[C@H]3COC(=O)[C@@H]23)OCO4)cc(OC)c1OC | 3.5 | 13.8 | 0
26 | COc1cc([C@@H]2c3cc4c(cc3/C(=N/OS(=O)(=O)c3ccc(Cl)c([N+](=O)[O-])c3)[C@H]3COC(=O)[C@@H]23)OCO4)cc(OC)c1OC | 3.5 | 13.8 | 0
27 | COc1cc([C@@H]2c3cc4c(cc3/C(=N/OS(C)(=O)=O)[C@H]3COC(=O)[C@@H]23)OCO4)cc(OC)c1OC | 17.2 | 24.1 | 0
28 | COc1cc([C@@H]2c3cc4c(cc3/C(=N/O)[C@H]3COC(=O)[C@@H]23)OCO4)cc(OC)c1OC | 6.9 | 17.2 | 0
29 | COc1cc([C@@H]2c3cc4c(cc3/C(=N/OS(=O)(=O)c3ccccc3)[C@H]3COC(=O)[C@@H]23)OCO4)cc(OC)c1OC | 6.9 | 24.1 | 0
30 | COc1cc([C@@H]2c3cc4c(cc3C3=NOC[C@H]3[C@@H]2C(=O)O)OCO4)cc(OC)c1OC | 31 | 41.4 | 20
31 | COc1cc([C@@H]2c3cc4c(cc3C3=NOC[C@H]3[C@@H]2CO)OCO4)cc(OC)c1OC [ISOXAZOLOPODOPHYLLOL] | 20.7 | 37.9 | 20
32 | COc1cc([C@@H]2c3cc4c(cc3C(=O)[C@H]3COC(=O)[C@@H]23)OCO4)cc(OC)c1OC [PICROPODOPHYLLONE] | 20.7 | 27.6 | 
33 | COc1cc([C@@H]2c3cc4c(cc3[C@H](O)[C@H]3COC(=O)[C@H]23)OCO4)cc(OC)c1OC [PODOFILOX] | 10.3 | 37.9 | 3.3
34 | COc1cc([C@@H]2c3cc4c(cc3C(=O)[C@H]3COC(=O)[C@H]23)OCO4)cc(OC)c1OC [PODOPHYLLOTOXONE] | 3.5 | 17.2 | 6.7
35 | CC(=O)O[C@@H]1C[C@H](O)[C@@]23CO[C@@H](O)[C@]1(C)[C@@H]2C[C@@H](O)[C@]1(C)[C@@H]3C(=O)[C@H](OC(C)=O)[C@@]2(C)[C@H](c3ccoc3)C[C@H]3O[C@]321 [TOOSENDANIN] | 13.8 | 44.8 | 6.7
